Assay results: ChEMBL document CHEMBL1671816, “Design and synthesis of oxymatrine analogues overcoming drug resistance in hepatitis B virus through targeting host heat stress cognate 70” (J Med Chem, 2011)

Key:
HepG2 2.2.15 = experiment: Inhibition of Hsc70 mRNA expression in human HepG2(2.2.15) cells at 100 ug/ml after 24 hrs by RT-PCR analysis; format: functional; conditions: HepG2 2.2.15, 24 h
How it was run: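 HepG2.2.15 cells seeded at 5 × 10^4 per well in Opti-MEM with 10% FBS, grown for one day, then exposed to compound at 100 μg/mL for 24 h. Total RNA isolated with TRIZOL. Hsc70 mRNA measured by real-time RT-PCR with GAPDH as the reference gene.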

[1] = test system: Hepatitis B virus (human); experiment: Antiviral activity against HBV in human HepG2(2.2.15) cells assessed as reduction of viral DNA level after 9 days by RT-PCR analysis; conditions: HepG2 2.2.15, 216 h
[2] = Cytotoxicity against human HepG2(2.2.15) cells after 9 days; format: cell-based; conditions: read-out: TC50
How it was run: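 Cytotoxicity in HepG2.2.15 cells cultured for 9 days at 37 °C, seeded at 2 × 10^4 per well. TC50 is the concentration killing 50% of cells relative to untreated controls.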

Hepatitis B virus [3] = experiment: Antiviral activity against lamivudine-resistant HBV infected in human Huh7.5 cells assessed as reduction of viral replication at 0.16 ug/ml after 36 hrs; format: functional; conditions: Huh-7, 36 h
How it was run: (§1)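 Huh7.5 cells (2 × 10^5/well) were plated, incubated overnight, then transiently transfected for 24 h with pcDNA3.1 carrying wild-type or lamivudine-resistant HBV (rtL180M + rtM204V). After a PBS wash they got fresh medium with drug (0.16 μg/mL for line 6, 37 μg/mL for line 7) for 36 h. HBV DNA replicative intermediate was measured by real-time PCR; experiment run twice, mean and SD.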

Hepatitis B virus [4] = experiment: Antiviral activity against wild type HBV infected in human Huh7.5 cells assessed as reduction of viral replication at 0.16 ug/ml after 36 hrs; format: functional; conditions: Huh-7, 36 h
How it was run: (§2)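 Huh7.5 cells (DMEM, 10% inactivated FBS, 1% pen-strep) plated at 2 × 10^5 per well, incubated overnight, then transiently transfected for 24 h with pcDNA3.1 carrying the full wild-type or lamivudine-resistant (rtL180M + rtM204V) HBV genome. After a PBS wash, treated in fresh medium for 36 h. Replicative-intermediate HBV DNA measured by real-time PCR. Run twice; mean and SD.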

Hepatitis B virus [5] = experiment: Antiviral activity against lamivudine-resistant HBV infected in human Huh7.5 cells assessed as reduction of viral replication at 37 ug/ml after 36 hrs; format: functional; conditions: Huh-7, 36 h, read-out: INH; how it was run: as §1
Mus musculus [6] = experiment: Acute toxicity in ICR mouse assessed as kidney function at up to 750 mg/kg, po after 7 days; format: organism-based; parameters: dose 750 mg/kg, route oral; conditions: in vivo, 168 h
How it was run: (§3)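 Male and female ICR mice (22.0 ± 1.0 g), 10 per group (5 male, 5 female), given a single oral dose of 0 (1% polysorbate-80 in saline), 250, 500 or 750 mg/kg. Survival and body weight were monitored for 7 days. Blood was then drawn for AST, ALT, BUN and CRE as liver and kidney function markers.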

Mus musculus [7] = experiment: Acute toxicity in ICR mouse assessed as mortality at up to 750 mg/kg, po after 7 days; format: organism-based; parameters: dose 750 mg/kg, route oral; conditions: in vivo, 168 h; how it was run: as §3
Mus musculus [8] = experiment: Acute toxicity in ICR mouse assessed as change in body weight at up to 750 mg/kg, po after 7 days; format: organism-based; parameters: dose 750 mg/kg, route oral; conditions: in vivo, 168 h; how it was run: as §3
Hepatitis B virus [9] = experiment: Antiviral activity against wild type HBV infected in human Huh7.5 cells assessed as reduction of viral replication at 37 ug/ml after 36 hrs; format: functional; conditions: Huh-7, 36 h, read-out: INH; how it was run: as §2
Mus musculus [10] = experiment: Acute toxicity in ICR mouse assessed as liver function at up to 750 mg/kg, po after 7 days; format: organism-based; parameters: dose 750 mg/kg, route oral; conditions: in vivo, 168 h; how it was run: as §3
[11] = Acute toxicity in po dosed ICR mouse assessed as mortality after 7 days; format: organism-based; conditions: in vivo; how it was run: as §3

| IC50 [1] [µM] | SMILES | inhibition at 100 µg/mL (HepG2 2.2.15) [%] | CC50 at 216 h [2] [mM] | further results |
| --- | --- | --- | --- | --- |
| 16.3 | O=C(OC1CC(=O)N2C[C@@H]3CCCN4CCC[C@@H]([C@H]34)[C@H]2C1)c1ccccc1 (stereo not given in full) | 51 | 0.236 |  |
| 47.1 | O=C1C(O)C(O)C[C@@H]2[C@H]3CCCN4CCC[C@@H](CN12)[C@@H]34 (stereo not given in full) [13,14-DIHYDROXYMATRINE] | 38.9 | > 1 |  |
| 592 | CC(Cl)C(=O)OC1C[C@@H]2[C@H]3CCCN4CCC[C@@H](CN2C(=O)C1O)[C@@H]34.Cl (stereo not given in full) | 48.6 | > 1 |  |
|  | Nc1ccn([C@@H]2CS[C@H](CO)O2)c(=O)n1 [LAMIVUDINE] |  |  | inhibition at 0.16 µg/mL (Hepatitis B virus [3]): 28%; inhibition at 0.16 µg/mL (Hepatitis B virus [4]): 64% |
| 42.6 | Cl.O=C(OC1C[C@@H]2[C@H]3CCCN4CCC[C@@H](CN2C(=O)C1O)[C@@H]34)c1ccccc1 (stereo not given in full) | 34.5 | 0.136 |  |
|  | O=C1C=CC[C@@H]2[C@H]3CCCN4CCC[C@@H](CN12)[C@@H]34 [SOPHOCARPINE] | 21.6 |  |  |
| 121 | COC1CC(=O)N2C[C@@H]3CCCN4CCC[C@@H]([C@H]34)[C@H]2C1 (stereo not given in full) | 48.6 | 1.11 |  |
|  | O=C(OC1C[C@@H]2[C@H]3CCCN4CCC[C@@H](CN2C(=O)C1OC(=O)c1ccc(F)c([N+](=O)[O-])c1)[C@@H]34)c1ccc(F)c([N+](=O)[O-])c1 (stereo not given in full) | 30.8 |  |  |
|  | O=C1CC(O)C[C@@H]2[C@H]3CCCN4CCC[C@@H](CN12)[C@@H]34 (stereo not given in full) [13-HYDROXYMATRINE] | 50.4 |  |  |
| 106 | O=C(O)P(=O)(O)O [FOSCARNET] |  | > 1 |  |
|  | CCOC(=O)OC1C[C@@H]2[C@H]3CCCN4CCC[C@@H](CN2C(=O)C1OC(=O)OCC)[C@@H]34 (stereo not given in full) | < 10 |  |  |
|  | O=C1CCC[C@@H]2[C@H]3CCCN4CCC[C@@H](CN12)[C@@H]34 [MATRINE] | 52.4 |  |  |
|  | O=C(OC1C[C@@H]2[C@H]3CCCN4CCC[C@@H](CN2C(=O)C1O)[C@@H]34)c1ccc(F)c([N+](=O)[O-])c1 (stereo not given in full) | 43.4 |  |  |
| 23.9 | CCOC(=O)OC1C[C@@H]2[C@H]3CCCN4CCC[C@@H](CN2C(=O)C1O)[C@@H]34 (stereo not given in full) | 54.8 | 1 |  |
|  | COC1=CC[C@@H]2[C@H]3CCCN4CCC[C@@H](CN2C1=O)[C@@H]34 | 39.7 |  |  |
| 14 | Cl.O=C(CCl)OC1C[C@@H]2[C@H]3CCCN4CCC[C@@H](CN2C(=O)C1O)[C@@H]34 (stereo not given in full) | 88.2 | 1.1 |  |
| 54.5 | O=C1CC(C[N+](=O)[O-])C[C@@H]2[C@H]3CCCN4CCC[C@@H](CN12)[C@@H]34 (stereo not given in full) | 35.8 | > 1 |  |
| 2.76 | O=C1C(OCc2ccccc2)C(OCc2ccccc2)C[C@@H]2[C@H]3CCCN4CCC[C@@H](CN12)[C@@H]34 (stereo not given in full) | 45.4 | 0.037 |  |
|  | O=C1CCC[C@@H]2[C@H]3CCC[N+]4([O-])CCC[C@@H](CN12)[C@@H]34 (stereo not given in full) [OXYMATRINE] | 55 |  |  |
| 14.4 | O=C1CC(OCc2ccccc2)C[C@@H]2[C@H]3CCCN4CCC[C@@H](CN12)[C@@H]34 (stereo not given in full) | 24.7 | 0.136 |  |
|  | O=C1C=CC[C@@H]2[C@H]3CCC[N+]4([O-])CCC[C@@H](CN12)[C@@H]34 (stereo not given in full) [OXYSOPHOCARPINE] | 15.3 |  |  |
| 168 | CNC1CC(=O)N2C[C@@H]3CCCN4CCC[C@@H]([C@H]34)[C@H]2C1 (stereo not given in full) | 40.1 | > 1 |  |
| 346 | CC(=O)OC1C[C@@H]2[C@H]3CCCN4CCC[C@@H](CN2C(=O)C1O)[C@@H]34.Cl (stereo not given in full) | 37.1 | > 1 |  |
|  | COC1C[C@@H]2[C@H]3CCCN4CCC[C@@H](CN2C(=O)C1OC)[C@@H]34 (stereo not given in full) | 39.3 |  |  |

| SMILES | IC50 [1] [µM] | inhibition at 100 µg/mL (HepG2 2.2.15) [%] | CC50 at 216 h [2] [mM] | further results |
| --- | --- | --- | --- | --- |
| CCOC1CC(=O)N2C[C@@H]3CCCN4CCC[C@@H]([C@H]34)[C@H]2C1 (stereo not given in full) | 9.55 | 74.1 | 0.481 | inhibition at 37 µg/mL (Hepatitis B virus [5]): 35%; Activity (Mus musculus [6]): Non-toxic; Activity (Mus musculus [7]): Non-toxic; Activity (Mus musculus [8]): Non-toxic; inhibition at 37 µg/mL (Hepatitis B virus [9]): 32%; Activity (Mus musculus [10]): Non-toxic; LD50 at 168 h [11]: > 750 mg/kg |
